From ChEMBL document CHEMBL2417474, “Synthesis, antiproliferative and anti-inflammatory activities of some novel 6-aryl-2-(p-(methanesulfonyl)phenyl)-4,5-dihydropyridazi-3(2H)-ones” (Eur J Med Chem, 2013)

Assays:
Format in all cases: functional
SF-295 = assay: Growth inhibition of human SF295 cells after 48 hrs by sulforhodamine B assay; settings: SF-295, 48 h
Procedure, shortened: (§1)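 NCI 60-cell-line panel. Cells were grown in medium with 5% fetal calf serum and 2 mM L-glutamine, then preincubated 24 h in plates. Compounds were added from DMSO at five 10-fold concentrations from 100 to 0.01 µM and left on cells continuously for 48 h. Cell growth was read by sulforhodamine B protein stain. GI50 is the concentration that halves net protein increase relative to control cells.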

PC-3 = assay: Growth inhibition of human PC3 cells after 48 hrs by sulforhodamine B assay; settings: PC-3, 48 h; procedure, shortened: as §1
NCI-H226 = assay: Growth inhibition of human NCI-H226 cells after 48 hrs by sulforhodamine B assay; settings: NCI-H226, 48 h; for CC50: read-out: LC50 (the source's name); procedure, shortened: as §1
DU-145 = assay: Growth inhibition of human DU145 cells after 48 hrs by sulforhodamine B assay; settings: DU-145, 48 h; for CC50: read-out: LC50 (the source's name)
Procedure, shortened: (§2)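 NCI 60-cell-line panel grown in RPMI-type medium with 5% fetal calf serum and 2 mM L-glutamine. Cells preincubated 24 h, then exposed continuously for 48 h to compound in DMSO at 10^-4 to 10^-8 M (five 10-fold levels). Growth read by SRB protein stain. GI50 is the concentration giving a 50% reduction in net protein increase relative to control cells.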

UO-31 = assay: Growth inhibition of human UO31 cells after 48 hrs by sulforhodamine B assay; settings: UO-31, 48 h
Procedure, shortened: (§3)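 NCI 60-line panel. Cells were grown in medium with 5% fetal calf serum and 2 mM L-glutamine and preincubated 24 h in plates. Compound in DMSO was added at 10^-4 to 10^-8 M (five 10-fold levels), with continuous exposure for 48 h. Growth was read by SRB protein staining. GI50 is the concentration giving 50% reduction in net protein increase versus control cells.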

KM12 [1] = assay: Growth inhibition of human KM12 cells after 48 hrs by sulforhodamine B assay; settings: KM12, 48 h; procedure, shortened: as §2
[2] = Growth inhibition of human EKVX cells after 48 hrs by sulforhodamine B assay; settings: for CC50: read-out: LC50 (the source's name); procedure, shortened: as §2
[3] = Growth inhibition of human HCC2998 cells after 48 hrs by sulforhodamine B assay; settings: HCC 2998, 48 h; for CC50: read-out: LC50 (the source's name); procedure, shortened: as §2
[4] = Growth inhibition of human Hs 578T cells after 48 hrs by sulforhodamine B assay; procedure, shortened: as §2
SR [5] = assay: Growth inhibition of human SR cells after 48 hrs by sulforhodamine B assay; procedure, shortened: as §1
786-0 = assay: Growth inhibition of human 786-0 cells after 48 hrs by sulforhodamine B assay; settings: 786-0, 48 h; procedure, shortened: as §2
SNB-19 [6] = assay: Growth inhibition of human SNB19 cells after 48 hrs by sulforhodamine B assay; settings: SNB-19, 48 h; for CC50: read-out: LC50 (the source's name); procedure, shortened: as §1
OVCAR-3 = assay: Growth inhibition of human OVCAR3 cells after 48 hrs by sulforhodamine B assay; settings: OVCAR-3, 48 h; procedure, shortened: as §1
T47D = assay: Growth inhibition of human T47D cells after 48 hrs by sulforhodamine B assay; procedure, shortened: as §3
HL-60(TB) = assay: Growth inhibition of human HL-60(TB) cells after 48 hrs by sulforhodamine B assay; settings: HL-60, 48 h; for CC50: read-out: LC50 (the source's name)
Procedure, shortened: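 Part of the NCI 60-cell-line panel. Cells were grown in 1640 medium with 5% fetal calf serum and 2 mM L-glutamine, then preincubated 24 h before compound was added. Compounds in DMSO were tested at five concentrations (100, 10, 1, 0.1, 0.01 µM) with 48 h continuous exposure. Read-out was SRB protein staining; GI50 is the concentration halving the net protein increase versus control.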

SW-620 = assay: Growth inhibition of human SW620 cells after 48 hrs by sulforhodamine B assay; settings: SW-620, 48 h; for CC50: read-out: LC50 (the source's name); procedure, shortened: as §3
Rattus norvegicus = assay: Antiinflammatory activity in Wistar rat assessed as inhibition of carrageenan-induced paw edema at 0.05 mmol/kg, po administered 30 mins prior challenge measured after 3 hrs
Procedure, shortened: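 Wistar rats of either sex, 150–175 g, fasted 16 h, 6 per group. Dosed orally at 0.05 mmol/kg, suspended in 1% CMC in water (10 ml/kg). 30 min later, 0.1 ml of 1% carrageenan in saline injected subplantar into the left hind paw. Paw volume read by plethysmometer at 0, 3 and 5 h. % inhibition = (1 − Vt/Vc) × 100 against the vehicle group.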

SNB-19 [7] = assay: Growth inhibition of human SNB19 cells assessed as cell growth at 10 uM after 48 hrs by sulforhodamine B assay; settings: SNB-19, 48 h, read-out: Activity
ACHN = assay: Growth inhibition of human ACHN cells assessed as cell growth at 10 uM after 48 hrs by sulforhodamine B assay; settings: read-out: Activity
COLO 205 = assay: Growth inhibition of human COLO205 cells assessed as cell growth at 10 uM after 48 hrs by sulforhodamine B assay; settings: COLO 205, 48 h, read-out: Activity
HOP-92 = assay: Growth inhibition of human HOP92 cells assessed as cell growth at 10 uM after 48 hrs by sulforhodamine B assay; settings: HOP-92, 48 h, read-out: Activity
IGROV-1 = assay: Growth inhibition of human IGROV1 cells assessed as cell growth at 10 uM after 48 hrs by sulforhodamine B assay; settings: IGROV-1, 48 h, read-out: Activity
TK-10 = assay: Growth inhibition of human TK10 cells assessed as cell growth at 10 uM after 48 hrs by sulforhodamine B assay; settings: TK-10, 48 h, read-out: Activity
Procedure, shortened: (§4)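 Single-dose NCI screen. Tumor lines were cultured in medium with 5% fetal calf serum and 2 mM L-glutamine, preincubated 24 h, then given compound in DMSO. After 48 h continuous exposure, cell growth was estimated by sulforhodamine B protein assay.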

SK-OV-3 = assay: Growth inhibition of human SKOV3 cells assessed as cell growth at 10 uM after 48 hrs by sulforhodamine B assay; settings: SK-OV-3, 48 h, read-out: Activity
KM12 [8] = assay: Growth inhibition of human KM12 cells assessed as cell growth at 10 uM after 48 hrs by sulforhodamine B assay; settings: KM12, 48 h, read-out: Activity
LOX IMVI = assay: Growth inhibition of human LOXIMVI cells assessed as cell growth at 10 uM after 48 hrs by sulforhodamine B assay; settings: read-out: Activity
SR [9] = assay: Growth inhibition of human SR cells assessed as cell growth at 10 uM after 48 hrs by sulforhodamine B assay; settings: read-out: Activity; procedure, shortened: as §4

## O=c1[nH]cc(F)c(=O)[nH]1 [FLUOROURACIL]
SF-295
  GI50: 220 nM
PC-3
  GI50: 2360 nM
NCI-H226
  GI50: 54.7 µM
DU-145
  GI50: 360 nM
UO-31
  GI50: 1.42 µM
KM12 [1]
  GI50: 210 nM
[2]
  GI50: 61.8 µM
[3]
  GI50: 50 nM
[4]
  GI50: 9.77 µM
SR [5]
  GI50: 20 nM
786-0
  GI50: 0.72 µM
SNB-19 [6]
  GI50: 3.81 µM
OVCAR-3
  GI50: 10 nM
T47D
  GI50: 8.12 µM
HL-60(TB)
  GI50: 2300 nM
SW-620
  GI50: 920 nM

## Cc1cc(O)ccc1C1=NN(c2ccc(S(C)(=O)=O)cc2)C(=O)CC1
SF-295
  GI50: 2870 nM
  LC50 (concentration killing 50% of cells present at start): > 100 µM
  TGI: 12.4 µM
Rattus norvegicus
  inhibition in vivo at 50 µmol/kg: 33.3%
PC-3
  GI50: 14800 nM
  LC50: > 100 µM
  TGI: > 100 µM
SNB-19 [7]
  growth at 10 µM: 78.2%
NCI-H226
  GI50: > 100 µM
  TGI: > 100 µM
  CC50: > 100 µM
DU-145
  GI50: 24700 nM
  TGI: > 100 µM
  CC50: > 100 µM
UO-31
  GI50: 14.8 µM
  LC50 (concentration killing 50% of cells): > 100 µM
  TGI: > 100 µM
ACHN
  growth at 10 µM: 79.7%
KM12 [1]
  GI50: 4220 nM
  LC50: > 100 µM
  TGI: > 100 µM
COLO 205
  growth at 10 µM: 65.8%
[2]
  GI50: 57.9 µM
  TGI: > 100 µM
  CC50: > 100 µM
[3]
  GI50: 46700 nM
  TGI: > 100 µM
  CC50: > 100 µM
[4]
  GI50: 4.15 µM
  LC50 (concentration giving 50% net cell kill): > 100 µM
  TGI: > 100 µM
SR [5]
  GI50: 3390 nM
  LC50: > 100 µM
  TGI: > 100 µM
786-0
  GI50: 92.5 µM
  LC50: > 100 µM
  TGI: > 100 µM
SNB-19 [6]
  GI50: 50.4 µM
  TGI: > 100 µM
  CC50: > 100 µM
HOP-92
  growth at 10 µM: 92.8%
OVCAR-3
  GI50: 3410 nM
  LC50 (lethal concentration, 50% net cell kill): > 100 µM
  TGI: 9.44 µM
T47D
  GI50: 20.2 µM
  LC50: > 100 µM
  TGI: > 100 µM
HL-60(TB)
  GI50: 3520 nM
  TGI: 48.4 µM
  CC50: > 100 µM
IGROV-1
  growth at 10 µM: 43.5%
TK-10
  growth at 10 µM: 105%
SK-OV-3
  growth at 10 µM: 85%
KM12 [8]
  growth at 10 µM: 47.6%
SW-620
  GI50: 3320 nM
  TGI: > 100 µM
  CC50: > 100 µM
LOX IMVI
  growth at 10 µM: 67.5%
SR [9]
  growth at 10 µM: 12.3%

## Cc1ccc(C2=NN(c3ccc(S(C)(=O)=O)cc3)C(=O)CC2)cc1
SF-295
  GI50: 400 nM
  LC50 (concentration killing 50% of cells present at start): > 100 µM
  TGI: 5.36 µM
Rattus norvegicus
  inhibition in vivo at 50 µmol/kg: 46.7%
PC-3
  GI50: 1430 nM
  LC50: > 100 µM
  TGI: > 100 µM
SNB-19 [7]
  growth at 10 µM: 55%
NCI-H226
  GI50: 0.43 µM
  TGI: > 100 µM
  CC50: > 100 µM
DU-145
  GI50: 2910 nM
  TGI: > 100 µM
  CC50: > 100 µM
UO-31
  GI50: 4.72 µM
  LC50 (concentration killing 50% of cells): > 100 µM
  TGI: > 100 µM
ACHN
  growth at 10 µM: 54.5%
KM12 [1]
  GI50: 440 nM
  LC50: > 100 µM
  TGI: > 100 µM
COLO 205
  growth at 10 µM: 4.23%
[2]
  GI50: 3.02 µM
  TGI: > 100 µM
  CC50: > 100 µM
[3]
  GI50: 2750 nM
  TGI: > 100 µM
  CC50: > 100 µM
[4]
  GI50: 0.46 µM
  LC50 (concentration giving 50% net cell kill): > 100 µM
SR [5]
  GI50: 290 nM
  LC50: > 100 µM
  TGI: > 100 µM
786-0
  GI50: 5.78 µM
  LC50: > 100 µM
  TGI: > 100 µM
SNB-19 [6]
  GI50: 1.25 µM
  TGI: > 100 µM
  CC50: > 100 µM
HOP-92
  growth at 10 µM: 60.9%
OVCAR-3
  GI50: 360 nM
  LC50 (lethal concentration, 50% net cell kill): > 100 µM
  TGI: 3.33 µM
T47D
  GI50: 2.08 µM
  LC50: > 100 µM
  TGI: > 100 µM
HL-60(TB)
  GI50: 400 nM
  TGI: 2.58 µM
  CC50: > 100 µM
IGROV-1
  growth at 10 µM: 59.2%
TK-10
  growth at 10 µM: 67%
SK-OV-3
  growth at 10 µM: 19.9%
KM12 [8]
  growth at 10 µM: 35%
SW-620
  GI50: 340 nM
  TGI: > 100 µM
  CC50: > 100 µM
LOX IMVI
  growth at 10 µM: 33.7%
SR [9]
  growth at 10 µM: 4.47%
